# Laboratory results published in ChEMBL document CHEMBL1137507, “Discovery, synthesis, and structure-activity studies of tetrazole based growth hormone secretagogues” (Bioorg Med Chem Lett, 2007).
# Columns and labels:
# [1] = biological target: T1, Growth hormone secretagogue receptor type 1 (Homo sapiens, UniProt Q92847); assay: Agonist activity at human GHS receptor expressed in H4 glioma cells assessed as intracellular calcium concentration by FLIPR assay; type: functional, cell-based
# [2] = biological target: T1, Growth hormone secretagogue receptor type 1; assay: Displacement of [125I]ghrelin from human GHSR1a after 1 hr
# Summary of the method: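 Membranes (0.5 ug) from RAGE-based GHSR1a-expressing cells incubated 1 h with 0.02 nM [125I]ghrelin in 25 mM Hepes pH 7.2, 10 mM MgCl2, 2 mM EGTA, 0.1% BSA across a 12-point compound dose range; filtration over polyethylenimine-coated GFB plates, scintillation counting; four-parameter logistic fit, Ki via Cheng-Prusoff; typically tested on three separate occasions.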
# [3] = biological target: Growth hormone secretagogue receptor type 1 (Rattus norvegicus) (UniProt O08725); assay: Agonist activity at GHS receptor in intravenously dosed anesthetized Wistar rat after 15 mins; type: functional, organism-based
# [4] = Oral bioavailability in rat; type: ADME, organism-based; conditions: in vivo
# Canis familiaris = assay: Effect on GH level in Beagle dog at 10 mg/kg, po; type: functional, Canis lupus familiaris
# Summary of the method: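 Beagle dogs dosed orally at 10 mg/kg alongside vehicle controls; plasma GH followed to 120 min post-dose, read-out as mean peak GH level in ng/mL.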
# [5] = Oral bioavailability in dog; type: ADME, organism-based, Canis lupus familiaris; conditions: in vivo
# Growth hormone secretagogue receptor type 1 (Rattus norvegicus), sequence (O08725 whole entry): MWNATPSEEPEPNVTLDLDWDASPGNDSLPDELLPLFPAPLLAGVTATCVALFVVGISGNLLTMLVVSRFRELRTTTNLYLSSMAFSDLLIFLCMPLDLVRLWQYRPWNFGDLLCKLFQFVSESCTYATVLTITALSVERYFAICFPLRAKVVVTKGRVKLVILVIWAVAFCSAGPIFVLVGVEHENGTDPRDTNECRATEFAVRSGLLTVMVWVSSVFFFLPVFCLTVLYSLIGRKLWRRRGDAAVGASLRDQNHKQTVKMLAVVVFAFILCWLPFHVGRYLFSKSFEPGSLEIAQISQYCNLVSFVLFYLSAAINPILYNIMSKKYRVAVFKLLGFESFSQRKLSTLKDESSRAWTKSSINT
# T1 sequence (Q92847 whole entry): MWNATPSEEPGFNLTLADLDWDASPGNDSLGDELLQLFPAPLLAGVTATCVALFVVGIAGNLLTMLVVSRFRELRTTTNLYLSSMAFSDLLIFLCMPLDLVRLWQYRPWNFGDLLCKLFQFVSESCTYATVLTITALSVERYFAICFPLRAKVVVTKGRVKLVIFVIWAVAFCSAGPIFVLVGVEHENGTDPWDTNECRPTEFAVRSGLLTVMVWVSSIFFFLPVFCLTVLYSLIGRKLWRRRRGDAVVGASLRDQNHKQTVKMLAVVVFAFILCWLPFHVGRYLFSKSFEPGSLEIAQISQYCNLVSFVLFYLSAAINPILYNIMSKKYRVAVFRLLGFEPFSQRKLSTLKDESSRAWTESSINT
SMILES,EC50 [1],Ki [2],ED50 [3],bioavailability [4],bioavailability [5],Activity (Canis familiaris)
CC(C)(N)C(=O)N[C@H](COCc1ccccc1)c1nnnn1C/C=C/c1ccccc1,12 nM,190 nM,0.0264 µmol/kg,,,
CC(C)(N)C(=O)N[C@H](COCc1ccccc1)c1nnn(Cc2ccccc2)n1,1120 nM,4750 nM,,,,
COC(=O)C(c1ccccc1)n1nnc([C@@H](COCc2ccccc2)NC(=O)C(C)(C)N)n1 (some centres not stated),3170 nM,> 5000 nM,,,,
CC(C)(N)C(=O)N[C@H](COCc1ccccc1)c1nnnn1CCc1cc2ccccc2n1S(C)(=O)=O,4 nM,970 nM,> 0.0174 µmol/kg,,,
CC(C)(N)C(=O)N[C@H](COCc1ccccc1)c1nnn(CC#N)n1,1520 nM,> 5000 nM,,,,
CC(C)(N)C(=O)N[C@H](COCc1ccccc1)c1nnn(CCc2ccccc2NS(C)(=O)=O)n1,4110 nM,2660 nM,,,,
CC(C)(N)C(=O)N[C@H](COCc1ccccc1)c1nnnn1CCCc1ccccc1,17 nM,200 nM,,,,
CC(C)(N)C(=O)N[C@H](COCc1ccccc1)c1nnnn1CCCCC#N,35 nM,3120 nM,,,,
CC(C)(N)C(=O)N[C@H](COCc1ccccc1)c1nnn(Cc2ccc(NS(C)(=O)=O)cc2)n1,986 nM,> 5000 nM,,,,
CC(C)(N)C(=O)N[C@H](COCc1ccccc1)c1nnnn1CCC(=O)NCCCc1ccccc1,59 nM,820 nM,,,,
CC(C)(N)C(=O)N[C@H](COCc1ccccc1)c1nnnn1CCc1ccccc1NS(C)(=O)=O,67 nM,2200 nM,,,,
CC(C)(N)C(=O)N[C@H](COCc1ccccc1)c1nnn(C/C=C/c2ccccc2)n1,517 nM,> 5000 nM,,,,
CC(C)(N)C(=O)N[C@H](COCc1ccccc1)c1nnnn1CCCCCNC(=O)OCc1ccccc1,10 nM,320 nM,,,,
COC(=O)CCn1nnnc1[C@@H](Cc1c[nH]c2ccccc12)NC(=O)C(C)(C)N,200 nM,> 5000 nM,,,,
CC(C)(N)C(=O)N[C@H](COCc1ccccc1)c1nnnn1CCCCCNS(C)(=O)=O,75 nM,> 5000 nM,,,,

# The remaining compounds from weak to strong by EC50 [1], led by results:
EC50 [1],Ki [2],ED50 [3],bioavailability [4],bioavailability [5],SMILES,Activity (Canis familiaris)
1860 nM,> 5000 nM,,,,CC(C)(N)C(=O)N[C@H](COCc1ccccc1)c1nnn(CCCCC#N)n1,
868 nM,> 5000 nM,,,,CC(C)(N)C(=O)N[C@H](COCc1ccccc1)c1nnn(Cc2cccc(NS(C)(=O)=O)c2)n1,
546 nM,> 5000 nM,,,,CC(C)(N)C(=O)N[C@H](COCc1ccccc1)c1nnn(CC2Cc3ccccc3N2S(C)(=O)=O)n1 (some centres not stated),
426 nM,> 5000 nM,,,,CC(C)(N)C(=O)N[C@H](COCc1ccccc1)c1nnn(Cc2ccccc2NS(C)(=O)=O)n1,
390 nM,4450 nM,,,,CC(C)(N)C(=O)N[C@H](COCc1ccccc1)c1nnnn1Cc1ccccc1NS(C)(=O)=O,
347 nM,5000 nM,,,,CC(C)(N)C(=O)N[C@H](COCc1ccccc1)c1nnnn1CCc1nnn[nH]1,
259 nM,> 5000 nM,,,,CC(C)(N)C(=O)N[C@H](COCc1ccccc1)c1nnnn1Cc1ccc(NS(C)(=O)=O)cc1,
150 nM,1270 nM,,,,CC(C)(N)C(=O)N[C@H](COCc1ccccc1)c1nnn(CCc2cc3ccccc3n2S(C)(=O)=O)n1,
147 nM,1590 nM,,,,CC(C)(N)C(=O)N[C@H](COCc1ccccc1)c1nnnn1CC1CN(S(C)(=O)=O)c2ccccc21 (some centres not stated),
116 nM,> 5000 nM,,,,CC(C)(N)C(=O)N[C@H](COCc1ccccc1)c1nnnn1Cc1cccc(NS(C)(=O)=O)c1,
107 nM,2390 nM,,,,CN(c1ccccc1CCCn1nnc([C@@H](COCc2ccccc2)NC(=O)C(C)(C)N)n1)S(C)(=O)=O,
99 nM,1900 nM,,,,CC(C)(N)C(=O)N[C@H](COCc1ccccc1)c1nnnn1Cc1ccccc1,
55 nM,2380 nM,,,,COC(=O)CCCn1nnnc1[C@@H](COCc1ccccc1)NC(=O)C(C)(C)N,
51 nM,1070 nM,,,,CC(C)(N)C(=O)N[C@H](COCc1ccccc1)c1nnnn1CCC(=O)NCc1ccccc1,
49 nM,1370 nM,,,,CCCCNC(=O)CCn1nnnc1[C@@H](CCc1ccccc1)NC(=O)C(C)(C)N,
43 nM,3380 nM,,,,COC(=O)CCn1nnnc1[C@@H](COCc1ccccc1)NC(=O)C(C)(C)N,
42 nM,2190 nM,,,,CCCCNC(=O)CCn1nnnc1[C@@H](COCc1ccccc1)NC(=O)C(C)(C)N,
30 nM,2940 nM,0.0085 µmol/kg,56%,76%,CC(C)(N)C(=O)N[C@H](COCc1ccccc1)c1nnnn1CCC#N,30 ng/mL
30 nM,1780 nM,,,,CCCCNC(=O)CCCn1nnnc1[C@@H](COCc1ccccc1)NC(=O)C(C)(C)N,
29 nM,4170 nM,,,,CC(C)(N)C(=O)N[C@H](COCc1ccccc1)c1nnnn1CC#N,
27 nM,780 nM,,,,CC(C)(N)C(=O)N[C@H](COCc1ccccc1)c1nnnn1CCC(=O)NCCc1ccccc1,
20 nM,470 nM,,,,COC(=O)C(c1ccccc1)n1nnnc1[C@@H](COCc1ccccc1)NC(=O)C(C)(C)N (some centres not stated),
14 nM,1720 nM,,,,CN(c1ccccc1CCCn1nnnc1[C@@H](COCc1ccccc1)NC(=O)C(C)(C)N)S(C)(=O)=O,
